The values below come from ChEMBL document CHEMBL4819003, “Optimization of novel oxidative DIMs as Nur77 modulators of the Nur77-Bcl-2 apoptotic pathway” (Eur J Med Chem, 2021).

Data set [1] can be described thus: AUC (0 to t) in female Sprague-Dawley rat at 0.5 mg/kg, iv measured for 36 hrs by LC-MS/MS analysis. The format is ADME, organism-based. On the set-up: dose 0.5 mg/kg, time 36 hrs. The following applies: in vivo. The essentials: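 Sprague-Dawley rats (200–220 g), three per sex per route, were dosed at 0.5 mg/kg IV or 5 mg/kg PO in DMSO/Tween-80/water (1:5:94). Heparinized blood was drawn from 5 min to 36 h after IV dosing and from 1 h to 36 h after oral dosing. Plasma was deproteinized with methanol (2% HCl) plus carbamazepine internal standard, measured by LC-MS/MS, and reported as mean ± SD.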

Data set [2] in a line: Cmax in female Sprague-Dawley rat at 0.5 mg/kg, iv measured for 36 hrs by LC-MS/MS analysis. It is filed as ADME, organism-based. On the set-up: route intravenous, time 36 hrs, dose 0.5 mg/kg. The settings on record: in vivo.
A short description of data set [3]: Cmax in male Sprague-Dawley rat at 5 mg/kg, po measured for 36 hrs by LC-MS/MS analysis. On the set-up: route oral, time 36 hrs, dose 5 mg/kg. It is filed as ADME, organism-based. The following applies: in vivo.
Data set [4] can be described thus: Half life in female Sprague-Dawley rat at 0.5 mg/kg, iv measured for 36 hrs by LC-MS/MS analysis. It is filed as ADME, organism-based. The settings on record: in vivo.
Data set [5] can be described thus: Half life in male Sprague-Dawley rat at 5 mg/kg, po measured for 36 hrs by LC-MS/MS analysis. The format is ADME, organism-based. The settings on record: in vivo.
The nature of data set [6]: MRT(0 to t) in male Sprague-Dawley rat at 5 mg/kg, po measured for 36 hrs by LC-MS/MS analysis. The format is ADME, organism-based. The following applies: in vivo. In a few lines:
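Sprague-Dawley rats (200–220 g), three males and three females per route group. Dosed 5 mg/kg orally or 0.5 mg/kg IV as a solution in DMSO/T-80/H2O (1:5:94 by volume). Heparinized blood was drawn from 5 min to 36 h after IV and 1–36 h after oral dosing. Plasma was protein-precipitated with methanol (2% HCl) plus carbamazepine internal standard and assayed by LC-MS/MS. Parameters were taken from concentration-time data; n = 3 per sex, mean ± SD.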

The nature of data set [7]: MRT(0 to t) in female Sprague-Dawley rat at 5 mg/kg, po measured for 36 hrs by LC-MS/MS analysis. The settings on record: in vivo. The format is ADME, organism-based.
The nature of data set [8]: Clearance in male Sprague-Dawley rat at 0.5 mg/kg, iv measured for 36 hrs by LC-MS/MS analysis. It is filed as ADME, organism-based. The following applies: in vivo.
A short description of data set [9]: Clearance in female Sprague-Dawley rat at 0.5 mg/kg, iv measured for 36 hrs by LC-MS/MS analysis. The settings on record: in vivo. It is filed as ADME, organism-based.
Data set [10] has as its target T1, Nuclear receptor subfamily 4immunitygroup A member 1 (Homo sapiens, UniProt P22736). Briefly: Modulation of Myc-Nur77 (unknown origin) transfected in human HEK293T cells assessed as induction of Myc-Nur77 mitochondrial targeting by measuring increase in Myc-Nur77 accumulation in mitochondria at 0.5 uM measured after 2 hrs by western blot analysis. The following applies: filed as modulator. The essentials:
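HEK293T cells transfected with Myc-Nur77 were exposed to 0.5 μM compound for 2 h. Cells were homogenised in sucrose Buffer D; 500 g then 5000 g spins gave a mitochondrial pellet. Whole-cell and mitochondrial fractions were western blotted for Myc-Nur77, with PARP and Tom20 as fraction-purity markers.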
Background: A western blot detects proteins with antibodies after separation by electrophoresis.

In data set [11] the target is T1, Nuclear receptor subfamily 4immunitygroup A member 1. The experiment in a line: Modulation of Myc-Nur77 (unknown origin) transfected in human HEK293T cells co-transfected with Flag-tagged Bcl2 assessed as interaction of Nur77 with Bcl2 at 0.5 uM measured after 1 to 3 hrs by co-immunoprecipitation assay. It is filed as cell-based. The settings on record: filed as modulator, time 1-3 hrs. In a few lines: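 HEK293T cells cotransfected with Flag-Bcl-2 and Myc-Nur77 were treated with or without 0.5 μM compound over the indicated times. They were lysed in Triton X-100 buffer with protease inhibitors; 5% of lysate was kept as input. Lysate was immunoprecipitated with anti-Flag at 4 °C for 12 h, then protein A-Sepharose for 3 h, washed three times in PBS and western blotted.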

For the next data set, the system named is MDA-MB-231. Briefly: Induction of apoptosis in human MDA-MB-231 cells assessed as PARP cleavage at 0.5 uM measured after 6 hrs by western blot assay. The format is functional, cell-based. The essentials:
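Cells exposed to 0.5 µM for 6 h. Lysates resolved by SDS-PAGE and blotted to PVDF, blocked in 5% milk/TBST, probed with primary antibodies at 1:1000, ECL detection. Apoptosis scored as the densitometric ratio of cleaved PARP band to intact PARP band; mean ± SD, n = 3.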

For data set [12], the target named is T1, Nuclear receptor subfamily 4immunitygroup A member 1. Briefly: Modulation of Myc-Nur77-LBD (unknown origin) transfected in human HEK293T cells assessed as induction of Myc-Nur77 mitochondrial targeting by measuring increase in Myc-Nur77 accumulation in mitochondria at 0.5 uM measured after 2 hrs by Mito-tracker dye based confocal microscopy method. The following applies: filed as modulator. The essentials: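 HEK293T cells transfected with Myc-Nur77-LBD were given 0.5 μM compound for 2 h, stained with Mito-Tracker and immunostained. Nur77 mitochondrial localisation was visualised by confocal microscopy.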

For data set [13] the target is unchanged. Briefly: Modulation of GFP-Nur77-LBD (unknown origin) transfected in human HEK293T cells co-transfected with Flag-tagged Bcl2 assessed as interaction of Nur77 with Bcl2 in mitochondria at 0.5 uM measured after 2 hrs by confocal microscopy. The settings on record: filed as modulator. In a few lines: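 HEK293T cells were lipofectamine-cotransfected with Flag-Bcl-2 and GFP-Nur77 or GFP-Nur77-LBD, then given 0.5 μM compound for 2 h. Cells were fixed in 4% paraformaldehyde, permeabilised with 0.1% Triton X-100, blocked in 1% BSA and stained with anti-Flag plus DAPI. Mitochondrial colocalisation with Bcl-2 was read by confocal microscopy.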

The test system of another data set is Mus musculus. The experiment in a line: Antitumour activity against FVB/N mammary tumor MMTV-PyMT mouse model assessed as inhibition of tumour growth at 3 mg/kg, po administered daily for 14 days. The settings on record: time 14.0 day. It is filed as functional, organism-based. In a few lines:
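Female MMTV-PyMT transgenic mice (FVB/N background), 12 weeks old, randomized n = 6 per group; daily oral gavage 3 mg/kg for 14 days. Dosing solution: DMSO stock diluted in normal saline with 5.0% (V/V) Tween-80 to 3 mg/mL. Tumours weighed at end; mean ± SD, Student's t-test versus untreated controls.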

Data set [14] is described as follows: Cmax in male/female Sprague-Dawley rat at 0.5 mg/kg, iv measured for 36 hrs by LC-MS/MS analysis. The format is ADME, organism-based. The arrangement: route intravenous, dose 0.5 mg/kg, time 36 hrs. The settings on record: both, in vivo.
Data set [15] is described as follows: Volume of distribution at steady state in male/female Sprague-Dawley rat at 0.5 mg/kg, iv measured for 36 hrs by LC-MS/MS analysis. The format is ADME, organism-based. The following applies: in vivo. In a few lines: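 Sprague-Dawley rats (200–220 g), four per route group (2 male, 2 female), given 0.5 mg/kg IV or 5 mg/kg orally in DMSO/T-80/H2O (1:5:94). Heparinized blood was sampled at 5 min–36 h after IV and at 0.5, 1, 3, 4, 6, 8, 10, 12, 24 and 36 h after oral dosing. Plasma was methanol (2% HCl)-precipitated with carbamazepine internal standard and quantified by LC-MS/MS. Parameters reported as mean ± SD.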

A short description of data set [16]: Selectivity index, ratio of IC50 for human MCF-10A cells to IC50 for human MDA-MB-231 cells. The format is toxicity. The following applies: MCF-10A cells versus MDA-MB-231 cells, read-out: Ratio IC50.
Data set [17] in a line: Selectivity index, ratio of IC50 for human MCF-10A cells to IC50 for human BT-549 cells.
Data set [18] in a line: Selectivity index, ratio of IC50 for human NCM460 cells to IC50 for human HCT-116 cells. The format is toxicity. The following applies: NCM460 cells versus HCT-116 cells, read-out: Ratio IC50.

Active and inactive are the calls of the source. The rule behind the calls is not given here.

T1 sequence (P22736 whole entry): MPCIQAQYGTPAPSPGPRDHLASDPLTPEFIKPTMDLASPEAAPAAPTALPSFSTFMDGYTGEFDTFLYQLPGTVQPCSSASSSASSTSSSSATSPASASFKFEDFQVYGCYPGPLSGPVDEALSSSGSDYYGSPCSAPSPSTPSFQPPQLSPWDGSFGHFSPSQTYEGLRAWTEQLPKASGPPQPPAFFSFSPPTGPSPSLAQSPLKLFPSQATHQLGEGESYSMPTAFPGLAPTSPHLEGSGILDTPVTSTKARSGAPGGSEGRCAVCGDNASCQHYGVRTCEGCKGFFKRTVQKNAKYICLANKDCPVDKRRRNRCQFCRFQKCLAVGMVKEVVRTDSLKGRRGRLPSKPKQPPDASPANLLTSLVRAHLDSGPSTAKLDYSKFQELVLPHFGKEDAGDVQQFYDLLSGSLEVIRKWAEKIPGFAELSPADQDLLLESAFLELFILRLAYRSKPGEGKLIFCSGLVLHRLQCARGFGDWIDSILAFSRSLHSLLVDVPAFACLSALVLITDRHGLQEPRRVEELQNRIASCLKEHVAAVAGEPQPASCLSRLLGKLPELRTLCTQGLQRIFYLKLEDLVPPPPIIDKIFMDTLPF

Turning to `CS(=O)(=O)[O-].FC(F)(F)c1ccc([C+](c2c[nH]c3ccccc23)c2c[nH]c3ccccc23)cc1`, the area under the curve AUC(0-t) at 36 h in data set [1] was determined as 1.73 µg·h/mL. For the same molecule, the Cmax in data set [2] came out at 1.64 µg/mL; in data set [3] it was 0.143 µg/mL. In addition, the half-life was 5.91 h in data set [4] and 5.28 h in data set [5]. Also, the MRT last at 36 h came out at 12.3 h in data set [6] and 14.5 h in [7]. The same molecule gave a clearance in [8] of 0.45 L/h/kg. Besides, the CL in data set [9] came to 0.28 L/h/kg.

In the case of `CS(=O)(=O)[O-].Cn1cc([C+](c2ccc(C(F)(F)F)cc2)c2c[nH]c3ccccc23)c2ccccc21`, the outcome (in data set [10]; in data set [11]; in the data set on MDA-MB-231; in data set [12]; in [13]; with Mus musculus) was Active. In data set [14], this molecule displayed a Cmax of 0.561 µg/mL. In data set [15], this molecule had a distribution volume (Vdss) of 3.69 L/kg. The selectivity ratio in data set [16] was found to be 40; in data set [18], 50. Besides, the “Ratio IC50” value in data set [17] came to 40.

The term AUC(0-t) denotes exposure summed from dosing to a finite time, without extrapolation to infinity. Low readings indicate low exposure, high ones high exposure. Broadly, the Cmax is the maximum level reached in the sampled fluid or tissue. Usually half-life stands for how long it takes for the measured level to halve. By MRT last is commonly meant a mean duration of stay, worked out from the concentration-time curve. The term clearance denotes the volume of plasma or blood freed of the substance per unit of time. Read a low clearance as a low capacity for elimination. One may read the Vdss as a proportionality between amount in the body and measured concentration, not a real space.
